Where two headings read alike, the source gives them in different places.

These results are taken from PMC11408085 (Biochemistry, 2024).

Series [1] deals with T1, IYD from Haliscomenobacter hydrossis (Haliscomenobacter hydrossis, UniProt F4KU78).
T1 sequence (F4KU78 1-222): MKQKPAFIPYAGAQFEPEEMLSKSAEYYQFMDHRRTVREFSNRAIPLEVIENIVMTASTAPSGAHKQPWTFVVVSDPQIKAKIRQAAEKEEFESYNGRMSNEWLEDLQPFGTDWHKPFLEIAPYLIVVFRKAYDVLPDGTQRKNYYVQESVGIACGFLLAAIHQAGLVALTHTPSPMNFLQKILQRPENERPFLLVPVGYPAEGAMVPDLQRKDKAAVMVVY
As to conditions: for fold change in t1/2: relative to IYD without ligand (10 min); for protection of IYD against trypsin: fluorinated ligands, saturating concentration; for fold increase in t1/2: O2N ligands, relative to IYD without ligand.

Series [2] concerns the target T2, trypsin from bovine pancreas (Bos taurus, UniProt P00760).
T2 sequence (P00760 24-246): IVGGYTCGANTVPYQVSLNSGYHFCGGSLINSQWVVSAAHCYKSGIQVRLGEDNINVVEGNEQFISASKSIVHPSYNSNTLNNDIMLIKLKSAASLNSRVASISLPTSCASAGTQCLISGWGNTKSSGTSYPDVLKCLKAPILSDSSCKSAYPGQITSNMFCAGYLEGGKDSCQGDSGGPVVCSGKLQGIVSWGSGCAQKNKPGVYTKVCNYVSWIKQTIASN
In words: Potential inhibition of trypsin by ligands of IYD. In kind it is biochemical. As to conditions: DL-BAPNA as substrate; for inhibition of trypsin: ligand at concentration saturating IYD. The essentials:
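4-Nitroaniline formation read at 405 nm (ε = 9920 M⁻¹cm⁻¹) every 15 s for 5 min. Rate taken by linear regression over the first 2 min. Repeated independently twice.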

Series [3] has as its target T3, E91K/K116E variant of IYD (Haliscomenobacter hydrossis, UniProt F4KU78, E91K/K116E). In words: Limited proteolysis of E91K/K116E variant of IYD by trypsin. As to conditions: relative to absence of ligands.
The target in series [4] is T1, IYD from Haliscomenobacter hydrossis. In words: biochemical. In kind it is binding.
For series [5], the target named is T3, E91K/K116E variant of IYD. Kind of series: Catalytic dehalogenation by E91K/K116E variant of IYD. It counts as biochemical.
In series [6] the target is T3, E91K/K116E variant of IYD. In words: Affinity of ligands to E91K/K116E variant of IYD. It counts as binding.
The target of series [7] is T1, IYD from Haliscomenobacter hydrossis. Kind of series: Redox titration of IYD in the presence of substrate analogues. Particulars: for formation of FMNsq during reductive titration: saturating ligand, anaerobic, pH 7.4, 25 °C; for two-electron potential of IYD: in presence of ligand, −200 mV in absence of ligands.
Series [8] shares this target. Kind of series: Catalytic deiodination. In kind it is biochemical. As to conditions: for kcat (s^−1) × 10^−2 / Km: deiodination, 100 mM potassium phosphate pH 7.4, 25 °C.
Series [9] has the same target. As to conditions: IYD with FMNox; ref Kozyryev et al.[26]; cited from earlier work.
For series [10] the target is unchanged. As to conditions: deiodination; ref Kozyryev et al.[26]; cited from earlier work.
The target is the same in series [11]. It counts as biochemical. Particulars: equimolar concentrations of substrate, anaerobic.
Substrate in series [12]: O=C(O)[C@@H](O)Cc1ccc(O)c(I)c1
Kind of series: Catalytic deiodination. It counts as biochemical, Haliscomenobacter hydrossis. Particulars: other: deiodination, 100 mM potassium phosphate pH 7.4, 25 °C.

Substrate in series [13]: N[C@H](Cc1ccc(O)c(I)c1)C(=O)O
In words: Catalytic deiodination. In kind it is biochemical, Haliscomenobacter hydrossis. Particulars: other: deiodination, 100 mM potassium phosphate pH 7.4, 25 °C.

[14] abbreviates: IYD with FMNox, 110 mM potassium phosphate pH 7.4, 25 °C.

As a reminder, the Kd is the concentration at which binding is half-saturated. In the case of `N[C@H](Cc1ccc(O)c(I)c1)C(=O)O` [D-I-Tyr, D-3-iodotyrosine], the “fold change in t1/2” value in series [1] was found to be 0.62. In series [2], the inhibition of trypsin result is “mild inhibitor of trypsin”. The “protection of variant from trypsin” value in [3] was “over a twofold protection”. Moreover, the Kd in series [4] stood at 270 ± 15 µM; in series [6] it was 200 ± 30 µM. In series [5], the catalytic dehalogenation result was “No catalytic dehalogenation could be detected”.
On to `N[C@@H](Cc1ccc(O)c(F)c1)C(=O)O` [F-Tyr, L-3-fluorotyrosine, reference compound], for which the “formation of FMNsq during reductive titration” value in series [7] is “consistent with the neutral form of FMNsq”. Binding in [4] was put at a Kd of 97 ± 3 µM. In addition, the “decrease in affinity relative to I-Tyr” value in series [4] (IYD with FMNox) is recorded as “more than 10 fold”.
Take `NCCc1ccc(O)c(F)c1` [F-tyramine]: in series [7], the “two-electron potential of IYD” value is reported as −225 mV and the “formation of FMNsq during reductive titration” value is recorded as “not detected”. The “protection of IYD against trypsin” value in series [1] was “protected IYD against trypsin”. For the same molecule, the inhibition of trypsin result in series [2] is “inhibited trypsin”. In [4] (setting [14]), this molecule had a Kd of 730 ± 140 µM.
`NC(=O)[C@@H](N)Cc1ccc(O)c(F)c1` [F-tyrosinamide]: in series [7], the “two-electron potential of IYD” value was −236 mV and the “formation of FMNsq during reductive titration” value is “not detected”. The “protection of IYD against trypsin” value in series [1] is recorded as “protected IYD against trypsin”. Further, in series [4] (setting [14]), binding was characterised by a dissociation constant (Kd) of 77 ± 3 µM.
Take `O=C(O)[C@@H](O)Cc1ccc(O)c(I)c1` [I-HPLA, (S)-3-(4-hydroxy-3-iodophenyl)lactic acid]: the Kd in series [4] is greater than 3000 µM.
Turning to `O=C(O)CCc1ccc(O)c(I)c1` [I-HPPA, 3-(4-hydroxy-3-iodophenyl)propanoic acid], the “kcat (s^−1) × 10^−2” value in series [8] is on record as <9.3 × 10^−3^e s^−1 × 10^−2. The “kcat as percentage of that for I-Tyr” value in [8] (set by detection limit of deiodinated product HPPA) was no more than 0.015%. The molecule further gave a Kd in series [4] greater than 4000 µM. Further, the “decrease in affinity relative to I-Tyr” value in [4] (IYD with FMNox) was “at least 700 fold”.
In general, Km refers to the concentration of substrate that gives half-maximal velocity. For `N[C@@H](Cc1ccc(O)c(I)c1)C(=O)O` [I-Tyr, L-3-iodotyrosine, reference compound], the “fold change in t1/2” value in [1] is recorded as 2.2. The inhibition of trypsin entry in series [2] was “not due to general inhibition of trypsin”. The Kd in [9] was 5.7 ± 0.4 µM. In addition, in series [3], the “protection of variant from trypsin” value was “over a twofold protection”. Further, in [10], the Km was 49 ± 10 µM and the “kcat (s^−1) × 10^−2” value is on record as 60 ± 0.5 s^−1 × 10^−2. In addition, the catalytic dehalogenation result in series [5] was “No catalytic dehalogenation could be detected”. Moreover, the Kd in [6] came out at 85 ± 14 µM.
With `NCCc1ccc(O)c(I)c1` [I-tyramine], in series [1], the “fold change in t1/2” value turned out to be 2.7. Also, in series [8], the “decrease in kcat for dehalogenation relative to I-Tyr” value is on record as “more than 30 fold”, the “decrease in kcat/Km of dehalogenation relative to I-Tyr” value is on record as “more than 900 fold”, the Km was determined as 1470 ± 450 µM and the “kcat (s^−1) × 10^−2” value was 1.8 ± 0.3 s^−1 × 10^−2. Besides, the Kd in series [4] (setting [14]) was determined as 99 ± 10 µM.
Take `NC(=O)C(N)Cc1ccc(O)c(I)c1` (stereo not shown) [I-tyrosinamide]: the “fold change in t1/2” value in series [1] turned out to be 2.7. In series [8], the “decrease in kcat for dehalogenation relative to I-Tyr” value is listed as “more than 30 fold”, the “decrease in kcat/Km of dehalogenation relative to I-Tyr” value is “more than 900 fold”, the Km amounted to 2410 ± 410 µM and the “kcat (s^−1) × 10^−2” value turned out to be 1.7 ± 0.2 s^−1 × 10^−2. Further, in series [4] (setting [14]), binding was put at a Kd of 7 ± 0.2 µM.
Consider `O=C(O)[C@@H](O)Cc1ccc(O)c([N+](=O)[O-])c1` [O2N-HPLA, (S)-3-(4-hydroxy-3-nitrophenyl)lactic acid], for which the “fold increase in t1/2” value in [1] is listed as 2.1. Besides, the “inhibition of trypsin catalysis” value in series [2] (ligand at twice its Kd value) is reported as “no more than 25%”. For the same molecule, in series [11], the “ability to oxidize reduced IYD (FMNhq)” value is “capable of oxidizing FMNhq to regenerate the initial FMNox spectrum”. The Kd in series [4] came to 180 ± 4 µM.
`NCCc1ccc(O)c([N+](=O)[O-])c1` [O2N-tyramine]: the “fold increase in t1/2” value in series [1] turned out to be 2.7. Further, in series [11], the “ability to oxidize reduced IYD (FMNhq)” value was “capable of oxidizing FMNhq to regenerate the initial FMNox spectrum”. Besides, the “weakening of binding relative to O2N-Tyr” value in [4] (IYD with FMNox) was 70 fold. The affinity in series [4] (setting [14]), expressed as Kd, was 280 ± 10 µM.
`NC(=O)[C@@H](N)Cc1ccc(O)c([N+](=O)[O-])c1` [O2N-tyrosinamide]: the “fold increase in t1/2” value in series [1] was determined as 3.0. In addition, the inhibition of trypsin entry in series [2] was “not the consequence of a general inhibition of trypsin”. In addition, the “ability to oxidize reduced IYD (FMNhq)” value in [11] is “capable of oxidizing FMNhq to regenerate the initial FMNox spectrum”. For the same molecule, the Kd in series [4] (setting [14]) is 2.4 ± 0.1 µM.

B1: IYD from Haliscomenobacter hydrossis (Haliscomenobacter hydrossis DSM 1100) (protein)
chain: MKQKPAFIPYAGAQFEPEEMLSKSAEYYQFMDHRRTVREFSNRAIPLEVIENIVMTASTAPSGAHKQPWTFVVVSDPQIKAKIRQAAEKEEFESYNGRMSNEWLEDLQPFGTDWHKPFLEIAPYLIVVFRKAYDVLPDGTQRKNYYVQESVGIACGFLLAAIHQAGLVALTHTPSPMNFLQKILQRPENERPFLLVPVGYPAEGAMVPDLQRKDKAAVMVVY
As a reminder, the kcat is the maximal rate divided by the concentration of active sites. What is called kcat/Km is the turnover number divided by the Michaelis constant. In the case of B1, in “Catalytic deiodination [12]”, the Km stood at 270 ± 30 µM, the turnover number (kcat) worked out at 0.013 ± 0.001 s⁻¹ and the kcat/Km came to 47 ± 5 M⁻¹ s⁻¹. In “Catalytic deiodination [13]”, the Km was determined as 7900 ± 4000 µM, the kcat was found to be 0.027 ± 0.01 s⁻¹ and the kcat/Km was found to be 3.4 ± 1 M⁻¹ s⁻¹.
